# In the library only some 1.5% were active in any assay of this set; here they are far more common.
# Cneo AK release: Cryptococcus neoformans lysis via adenylate kinase release. C. neoformans lysis, adenylate kinase release luminescence, 4 h; normalised: neutral wells 0, clomiphene wells 100. lysis activity, % at 15 µM. 360,000 compounds, 0.2% hits. AID 651654;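 active = mean lysis activity across replicates of at least 80%, whatever share of replicates individually reach that level; inactive = mean lysis activity below 80%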
#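 Assay system: log-phase C. neoformans yeast / Quantity: yeast cell density of 5 × 10^6 cells/mL / Medium: fresh YPD growth medium / Compound: single dose / Timing: static 4 h at 37 °C with compound, 1 h detection / Measured by: adenylate kinase release luminescence / Read-out: lysis from increased AK signal / Benchmarks: Clomiphene as positive lysis control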
# SUMO Mot1 rescue: inhibitors of SUMOylation pathway: yeast Mot1-301 growth rescue. growth rescue, % at 18.8 µM. AID 2716. 320,000 compounds, 1% hits. S. cerevisiae Mot1-301 growth rescue, ATP luminescence, 38.5C; percent above DMSO median, 100 means doubled;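 active = every valid replicate shows activation above 250% relative to neutral control wells; inactive = the rest, any valid replicate at or below 250%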;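 also: OY570 slx delta 5 strain wells were the positive control but not used for scaling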
# C2C12 statin: suppressors of simvastatin-induced myotoxicity in C2C12 myotubes | ATP luminescence, 48 h; scaled: DMSO 0, geranylgeraniol control 100 | rescue of ATP level, % at 7.49 µM | 330,000 compounds, 0.78% hits;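 active = mean ATP rescue above about 67%, or every replicate alone reaching that limit, limit read from the data, passing the limit was not always enough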;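 also: myotubes were challenged with 10 µM simvastatin during compound exposure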
# The depositor's hits bear a star; / = no result shown.
SMILES,Cneo AK release,SUMO Mot1 rescue,C2C12 statin
CC(Oc1ccc2ccc(=O)oc2c1)C(=O)NCCCn1ccnc1 (centres undefined),2,145,96*
O=C(COc1ccc(S(=O)(=O)N2CCCC2)cc1Cl)NC1CC1,3,11,6
CCOC(=O)N1CCN(C(=O)Cc2cccs2)CC1,/,-17,/
O/N=C/c1cc(Br)ccc1OCc1ccccc1F,5,1,-10
CC(C)CC#Cc1ccc2c(c1)O[C@@H](CN(C)C(=O)Cc1ccccc1)[C@H](C)CN([C@@H](C)CO)S2(=O)=O,3,/,-43
C[C@@H]1CN([C@H](C)CO)C(=O)Cc2cc(NC(=O)Nc3cccc4ccccc34)ccc2O[C@H]1CN(C)C,2,/,-3
CO[C@H]1CN(C)C(=O)c2ccc(NC(=O)c3nc4ccccc4s3)cc2OC[C@@H](C)N(Cc2cncnc2)C[C@@H]1C,-3,/,-7
Cc1ccc(S(=O)(=O)N2C[C@H](O)COC[C@H]3O[C@H](CC(=O)NCC4CCCCC4)CC[C@@H]32)cc1,3,/,7
CC1(C)CC(NC(=O)CCC2CCCC2)CC(C)(C)N1,-2,-10,106*
Cc1ccc(C2/C(=C(/O)c3cnn(-c4ccccc4)c3C)C(=O)C(=O)N2CCN2CCOCC2)o1 (centres undefined),7,2,126*
COc1ccc(CN(C)C[C@@H]2OCCCC[C@H](C)Oc3ccc(NS(=O)(=O)c4ccc(OC)cc4)cc3C(=O)N([C@@H](C)CO)C[C@@H]2C)cc1,1,/,/
CC1=C([C@H](O)CCc2ccccc2)[C@H](CO)n2c(=O)n(-c3ccccc3)c(=O)n2C1,-6,/,/
CC(=O)N1C[C@H]2[C@@H](c3ccccc31)[C@H](CO)N2C(=O)CC1CC1,2,/,-5
CO[C@H]1CN(C)C(=O)c2ccc(NC(=O)C3CC3)cc2OC[C@@H](C)N(Cc2cncnc2)C[C@H]1C,/,/,-6
COc1ccc(C(=O)Nc2ccc3c(c2)OC[C@@H](C)N(C(C)=O)C[C@H](C)[C@@H](OC)CN(C)C3=O)cc1,-4,/,-14
CC(C)NC(=O)Nc1ccc2c(c1)C(=O)N([C@@H](C)CO)C[C@H](C)[C@@H](CN(C)Cc1ccccc1)O2,-6,/,6
CN1CCN(CC(=O)N2CCn3c4c(c5cc(C6CCCCC6)ccc53)CCCC42)CC1 (centres undefined),8,500*,/
O=C(c1cc2cc(Cl)cc(Cl)c2oc1=O)N1CCOCC1,/,23,115*
C[C@@H]1CN([C@@H](C)CO)S(=O)(=O)c2ccc(C#CC3CC3)cc2O[C@@H]1CN(C)C(=O)c1ccccn1,3,/,4
N#CC1=C(SCC(N)=O)NC(=O)CC1c1cccc2ccccc12 (centres undefined),-17,/,/
O=C(C[C@H]1C=C[C@@H](NC(=O)C2CC2)[C@@H](CO)O1)NCC1CC1,2,/,-5
C[C@H](CO)N1C[C@H](C)[C@H](CN(C)C(=O)Nc2ccc(F)cc2)Oc2ccc(NC(=O)c3ccncc3)cc2C1=O,-2,/,4
COc1cccc(C2=NOC(C(=O)N3CCN(Cc4ccccc4)CC3)C2)c1OC (centres undefined),0,-4,41
C[C@H]1CCCCO[C@H](CN(C)C(=O)Nc2cccc3ccccc23)[C@@H](C)CN([C@@H](C)CO)C(=O)c2cc(NS(=O)(=O)c3ccccc3)ccc2O1,-4,/,/
COc1ccc(C2C(C(C)=O)=C(O)C(=O)N2CCCn2ccnc2)cc1 (centres undefined),0,-8,3
SMILES,Cneo AK release,SUMO Mot1 rescue,C2C12 statin
O=C(C1Cc2ccccc2CN1S(=O)(=O)c1ccc(F)cc1)N1CCCCC1 (centres undefined),-2,146,-3
Cc1c(-c2c(C#N)c(N)nc3c2CCCCCC3)cnn1C,0,26,/
COc1cccc(S(=O)(=O)Nc2ccc3c(c2)[C@H]2C[C@@H](CC(=O)NCc4ccccc4F)O[C@@H](CO)[C@H]2O3)c1,1,/,2
CN1CCN(C(=O)C[C@H]2C=C[C@H](NC(=O)Nc3ccccc3F)[C@@H](CO)O2)CC1,-9,/,-5
CCSc1nc2sc3c(c2c(=O)n1-c1ccc(OC)cc1)CCN(C)C3,0,3,101*
Cc1ccc(NC(=O)COc2ccc(S(=O)(=O)N3CCOCC3)cc2)cc1,2,8,152*
CC(=O)N1[C@H](CO)[C@H](c2ccc(-c3ccccc3)cc2)[C@@H]1CNC(=O)C1CC1,105*,/,5
O=C(CCSc1nc(-c2ccco2)cc(C(F)(F)F)n1)Nc1ccc2c(c1)OCO2,2,20,96*
CCC(=O)N1CCc2cc(S(=O)(=O)NCCCN3CCN(Cc4ccccc4)CC3)ccc21,2,103,156*
O=C(OCC(=O)N1CCOCC1)c1ccccc1OCc1ccc(Cl)cc1,-3,7,-2
C[C@H]1CN([C@@H](C)CO)C(=O)c2cccc(NC(=O)Nc3ccc(F)cc3)c2O[C@@H]1CN(C)Cc1ccccc1,-3,/,-5

# Source: PubChem (Broad Institute)
